Assay results as given in ChEMBL document CHEMBL4725483, “Simultaneous Inhibition of SIRT2 Deacetylase and Defatty-Acylase Activities via a PROTAC Strategy” (ACS Med Chem Lett, 2020).
pIC50: −log10 of the molar value. Active and inactive are the calls of the source. No cut-off for these calls is given here.

Key:
[1] = target: T1, Protein cereblon/NAD-dependent protein deacetylase sirtuin-1 (Homo sapiens) (UniProt Q96EB6+Q96SW2); test: Protac activity at CRBN/SIRT1 in human HEK293T cells stably expressing flag-tagged K-Ras4a-G12V assessed as inhibition of SIRT2 defatty-acylation at 1 uM incubated for 48 hrs by immunoblot analysis; assay type: cell-based; details: HEK-293T
T1 sequence (Q96EB6 whole entry, looked up): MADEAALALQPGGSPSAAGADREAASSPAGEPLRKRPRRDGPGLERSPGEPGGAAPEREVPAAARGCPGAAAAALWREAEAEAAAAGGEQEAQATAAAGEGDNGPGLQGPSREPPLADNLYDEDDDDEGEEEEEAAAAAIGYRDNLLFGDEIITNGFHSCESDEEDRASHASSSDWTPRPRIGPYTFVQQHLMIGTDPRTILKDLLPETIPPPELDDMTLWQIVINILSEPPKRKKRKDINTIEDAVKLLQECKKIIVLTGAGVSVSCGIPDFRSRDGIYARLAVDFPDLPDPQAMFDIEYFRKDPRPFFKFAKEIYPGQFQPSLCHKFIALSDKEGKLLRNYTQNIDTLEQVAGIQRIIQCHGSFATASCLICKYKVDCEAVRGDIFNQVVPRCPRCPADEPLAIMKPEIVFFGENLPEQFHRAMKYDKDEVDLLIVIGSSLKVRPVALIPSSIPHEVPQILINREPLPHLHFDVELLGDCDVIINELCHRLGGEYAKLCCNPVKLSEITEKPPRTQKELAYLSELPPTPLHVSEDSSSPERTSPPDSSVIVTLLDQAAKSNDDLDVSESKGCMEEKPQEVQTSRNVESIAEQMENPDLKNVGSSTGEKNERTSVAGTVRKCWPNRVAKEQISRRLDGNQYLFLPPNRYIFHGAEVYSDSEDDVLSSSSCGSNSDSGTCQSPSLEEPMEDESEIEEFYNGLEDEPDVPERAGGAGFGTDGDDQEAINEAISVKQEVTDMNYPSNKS
T1 sequence (Q96SW2 whole entry, looked up): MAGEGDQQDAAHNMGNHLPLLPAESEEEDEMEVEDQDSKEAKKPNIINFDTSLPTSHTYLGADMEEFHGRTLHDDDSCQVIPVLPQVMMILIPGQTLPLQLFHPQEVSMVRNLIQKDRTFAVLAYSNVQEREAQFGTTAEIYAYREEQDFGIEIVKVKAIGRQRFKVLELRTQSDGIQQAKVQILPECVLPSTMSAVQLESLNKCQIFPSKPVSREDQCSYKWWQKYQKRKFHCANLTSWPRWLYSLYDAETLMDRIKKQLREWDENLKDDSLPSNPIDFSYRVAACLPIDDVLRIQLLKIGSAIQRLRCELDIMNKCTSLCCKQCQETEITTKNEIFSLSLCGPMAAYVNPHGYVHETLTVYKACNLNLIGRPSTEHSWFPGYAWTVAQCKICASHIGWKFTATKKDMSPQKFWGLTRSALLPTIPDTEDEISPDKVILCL
Outline: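 HEK 293T cells stably overexpressing Flag-tagged K-Ras4a-G12V (confirmed by pan-Ras blot) were exposed to 1 μM compound for 48 h. SIRT1, SIRT2 and SIRT3 levels were then read by immunoblot.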

[2] = target: Protein cereblon/NAD-dependent protein deacylase sirtuin-6 (Homo sapiens) (UniProt Q8N6T7+Q96SW2); test: Protac activity at CRBN/SIRT6 in human HEK293T cells assessed as abundance ratio at 5 uM incubated for 16 hrs by TMT global proteomics assay relative to DMSO; assay type: cell-based; details: HEK-293T
Sequence of Protein cereblon/NAD-dependent protein deacylase sirtuin-6 (Homo sapiens) (Q8N6T7 2-355 limits assumed): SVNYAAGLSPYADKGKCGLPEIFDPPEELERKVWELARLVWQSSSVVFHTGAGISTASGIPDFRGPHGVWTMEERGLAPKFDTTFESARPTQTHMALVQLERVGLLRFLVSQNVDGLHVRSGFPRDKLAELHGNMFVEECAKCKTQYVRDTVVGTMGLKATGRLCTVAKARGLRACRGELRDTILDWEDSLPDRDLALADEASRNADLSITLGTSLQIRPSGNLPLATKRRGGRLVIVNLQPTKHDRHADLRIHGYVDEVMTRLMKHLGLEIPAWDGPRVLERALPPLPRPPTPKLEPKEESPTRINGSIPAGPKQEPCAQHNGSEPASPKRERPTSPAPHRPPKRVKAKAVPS
Sequence of Protein cereblon/NAD-dependent protein deacylase sirtuin-6 (Homo sapiens) (Q96SW2 whole entry partner): as the sequence (Q96SW2 whole entry, looked up) above
Outline: (§1)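 HEK 293T cells were treated for 16 h. Global proteome was quantified by Tandem Mass Tag labelling. The abundance ratio of each sirtuin was taken against DMSO-treated cells.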

[3] = target: T1, Protein cereblon/NAD-dependent protein deacetylase sirtuin-1 (Homo sapiens); test: Protac activity at CRBN/SIRT1 in human MCF7 cells assessed as SIRT1 degradation at 5 to 10 uM after 48 hrs by immunoblot analysis; assay type: cell-based; details: dose microM 5-10, time 48.0 hrs
Outline: (§2)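 MCF7 or BT-549 cells exposed to inhibitor at the indicated concentrations for 48 h; SIRT1, SIRT2 and SIRT3 levels read by immunoblot.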

[4] = target: T2, NAD-dependent protein deacetylase sirtuin-3, mitochondrial (Homo sapiens, UniProt Q9NTG7); test: Inhibition of human SIRT3 deacetylation activity using H3K9Ac as substrate preincubated for 15 mins in presence of NAD+ followed by substrate addition by HPLC analysis
T2 sequence (Q9NTG7 whole entry): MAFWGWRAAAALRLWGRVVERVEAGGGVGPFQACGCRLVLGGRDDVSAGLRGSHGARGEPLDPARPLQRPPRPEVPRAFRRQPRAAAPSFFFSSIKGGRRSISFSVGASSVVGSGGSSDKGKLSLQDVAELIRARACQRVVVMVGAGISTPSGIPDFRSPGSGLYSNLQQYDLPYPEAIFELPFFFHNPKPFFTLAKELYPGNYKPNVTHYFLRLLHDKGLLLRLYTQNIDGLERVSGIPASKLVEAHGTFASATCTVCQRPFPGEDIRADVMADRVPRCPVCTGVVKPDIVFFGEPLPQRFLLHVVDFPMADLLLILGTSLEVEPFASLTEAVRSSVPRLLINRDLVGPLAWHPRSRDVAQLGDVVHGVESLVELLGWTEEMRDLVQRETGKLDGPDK
Outline: (§3)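 In vitro sirtuin reaction mixture with compound at a range of concentrations. Compound was preincubated with NAD+ and the enzyme before the substrate peptide was added. IC50 taken from the concentration series.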

[5] = target: NAD-dependent protein deacylase sirtuin-5, mitochondrial (Homo sapiens, UniProt Q9NXA8); test: Inhibition of human SIRT5 deacetylation activity using H3K9Ac as substrate preincubated for 15 mins in presence of NAD+ followed by substrate addition by HPLC analysis; outline: as §3
Sequence of NAD-dependent protein deacylase sirtuin-5, mitochondrial (Q9NXA8 whole entry): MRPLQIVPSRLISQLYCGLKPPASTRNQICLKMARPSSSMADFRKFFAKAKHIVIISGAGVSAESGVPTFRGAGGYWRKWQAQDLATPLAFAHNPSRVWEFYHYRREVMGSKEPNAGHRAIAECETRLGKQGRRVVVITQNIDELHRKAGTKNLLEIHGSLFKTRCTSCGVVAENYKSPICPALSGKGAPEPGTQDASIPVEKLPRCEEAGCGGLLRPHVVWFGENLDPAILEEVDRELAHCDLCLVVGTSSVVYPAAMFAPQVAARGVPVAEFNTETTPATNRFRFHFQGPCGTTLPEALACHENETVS

[6] = target: T1, Protein cereblon/NAD-dependent protein deacetylase sirtuin-1 (Homo sapiens); test: Protac activity at CRBN/SIRT1 in human BT549 cells assessed as SIRT1 degradation at 5 to 10 uM after 48 hrs by immunoblot analysis; assay type: cell-based; details: BT-549, dose microM 5-10, time 48.0 hrs; outline: as §2
[7] = target: T3, Protein cereblon/NAD-dependent protein deacetylase sirtuin-2 (Homo sapiens) (UniProt Q8IXJ6+Q96SW2); test: Protac activity at CRBN/SIRT2 in human BT549 cells assessed as SIRT2 degradation at 5 to 10 uM after 48 hrs by immunoblot analysis; assay type: cell-based; details: BT-549, dose microM 5-10, time 48.0 hrs
T3 sequence (Q96SW2 whole entry, looked up, one chain of several): as the sequence (Q96SW2 whole entry, looked up) above
Outline: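 Cells exposed to compound at the indicated concentrations for 48 h. SIRT1, SIRT2 and SIRT3 levels were read by immunoblot.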

[8] = test system: MDA-MB-231; test: Cytotoxicity against human MDA-MB-231 cells assessed as reduction in cell viability at 1 uM after 72 hrs; assay type: functional, cell-based
[9] = species on record: Homo sapiens; test: Selectivity ratio of IC50 for inhibition of human SIRT1 deacetylation activity to IC50 for inhibition of human SIRT2 deacetylation activity
Outline: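 Ratio of SIRT1 deacetylase IC50 to SIRT2 deacetylase IC50, both measured with compound, NAD+ and enzyme preincubated before peptide substrate addition.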

[10] = target: T4, NAD-dependent protein deacetylase sirtuin-2 (Homo sapiens, UniProt Q8IXJ6); test: Inhibition of human SIRT2 deacetylation activity using H3K9Ac as substrate preincubated for 15 mins in presence of NAD+ by HPLC analysis; outline: as §3
T4 sequence (Q8IXJ6 whole entry): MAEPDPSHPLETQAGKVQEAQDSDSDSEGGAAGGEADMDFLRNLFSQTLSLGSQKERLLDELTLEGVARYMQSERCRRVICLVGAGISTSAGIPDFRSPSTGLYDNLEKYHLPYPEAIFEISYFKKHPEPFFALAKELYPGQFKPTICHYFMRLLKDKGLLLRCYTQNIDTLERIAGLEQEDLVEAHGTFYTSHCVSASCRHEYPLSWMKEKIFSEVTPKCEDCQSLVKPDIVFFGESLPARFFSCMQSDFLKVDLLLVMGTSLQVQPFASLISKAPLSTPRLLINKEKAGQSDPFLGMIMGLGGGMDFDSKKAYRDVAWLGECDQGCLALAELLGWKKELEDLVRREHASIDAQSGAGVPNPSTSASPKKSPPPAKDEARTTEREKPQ

[11] = target: T3, Protein cereblon/NAD-dependent protein deacetylase sirtuin-2 (Homo sapiens); test: Protac activity at CRBN/SIRT2 in human HEK293T cells assessed as abundance ratio at 5 uM incubated for 16 hrs by TMT global proteomics assay relative to DMSO; assay type: cell-based; details: HEK-293T; outline: as §1
[12] = target: T3, Protein cereblon/NAD-dependent protein deacetylase sirtuin-2 (Homo sapiens); test: Protac activity at CRBN/SIRT2 in human MCF7 cells assessed as SIRT2 degradation at 25 uM by immunoblot analysis; assay type: cell-based
Outline: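 MCF7 cells treated at a fixed concentration (10 or 25 μM) and harvested at several incubation times; SIRT2 level read by immunoblot.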

[13] = target: T1, Protein cereblon/NAD-dependent protein deacetylase sirtuin-1 (Homo sapiens); test: Protac activity at CRBN/SIRT1 in human HEK293T cells assessed as abundance ratio at 5 uM incubated for 16 hrs by TMT global proteomics assay relative to DMSO; assay type: cell-based; details: HEK-293T
Outline: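 HEK 293T cells given 5 μM compound for 16 h. Global proteomics used Tandem Mass Tag labelling, and each sirtuin's abundance is given as a ratio of treated to DMSO-treated cells.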

[14] = target: T3, Protein cereblon/NAD-dependent protein deacetylase sirtuin-2 (Homo sapiens); test: Protac activity at CRBN/SIRT2 in human HEK293T cells stably expressing flag-tagged K-Ras4a assessed as inhibition of SIRT2 defatty-acylation at 1 uM incubated for 42 hrs followed by Alkyne-14 addition and measured after 6 hrs by immunoprecipitation based assay; assay type: cell-based; details: HEK-293T
Outline: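 HEK 293T cells stably expressing Flag-K-Ras4a-G12V were treated with 1 μM compound for 42 h, then labelled with 50 μM Alk-14 for 6 h more. Flag-K-Ras4a was immunoprecipitated and a fluorescent dye attached by click chemistry. NH2OH was applied to strip cysteine fatty acylation, and lysine fatty acylation was measured by in-gel fluorescence and quantified relative to DMSO.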

[15] = test system: MDA-MB-231; test: Cytotoxicity against human MDA-MB-231 cells assessed as reduction in cell viability after 72 hrs; assay type: functional, cell-based
Outline: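 Cells incubated with compound or thalidomide for 72 h; cell viability read out at the end of exposure.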

[16] = target: T4, NAD-dependent protein deacetylase sirtuin-2; test: Inhibition of human SIRT2 defatty-acylation activity using peptide substrate preincubated in presence of NAD+ followed by substrate addition by HPLC analysis
Outline: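 SIRT2 defatty-acylase reaction with compound at a range of concentrations. Compound was preincubated with NAD+ and SIRT2 before the peptide substrate was added. IC50 derived from the dose series.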

CCCCCCCCCCCCCC(=S)NCCCC[C@H](NC(=O)CCOCCOCCOCCOCCNc1cccc2c1C(=O)N(C1CCC(=O)NC1=O)C2=O)C(=O)Nc1ccccc1 (stereo partly specified)
Activity [1]: inactive
Activity [2]: inactive
Activity [3]: inactive
pIC50 [4]: < 4.08
pIC50 [5]: < 4.08
Activity [6]: inactive
Activity [7]: Active
Activity [8]: inactive
Ratio IC50 [9]: 500
pIC50 [10]: 7.11
Ratio [11]: 0.36
Activity [12]: inactive
Activity [13]: inactive
Activity [14]: Active
Activity [15]: Active
pIC50 [16]: 6.96
